According to ChEMBL document CHEMBL1138216, “Design and synthesis of novel derivatives of the muscarinic agonist tetra(ethylene glycol)(3-methoxy-1,2,5-thiadiazol-4-yl) [3-(1-methyl-1,2,5,6-tetrahydropyrid-3-yl)-1,2,5-thiadiazol-4-yl] ether (CDD-0304): effects of structural modifications on the binding and activity at muscarinic receptor …” (J Med Chem, 2006):
Substitutions are numbered along the chain they refer to. The source made the active and inactive calls. The calls are words filed in the database; no cut-off is given here.

Columns and labels:
[1] = target: T1, Muscarinic acetylcholine receptor M1/M5 chimeric protein (Homo sapiens) (UniProt P11229+P08912); test: Agonist activity at human M1/M5(o2o3) chimeric receptor expressed in A9 L cells assessed as stimulation of phosphoinositide hydrolysis relative to carbachol; assay type: functional, cell-based; conditions: L929
T1 sequence (P11229 whole entry, looked up, change not shown, one chain of several): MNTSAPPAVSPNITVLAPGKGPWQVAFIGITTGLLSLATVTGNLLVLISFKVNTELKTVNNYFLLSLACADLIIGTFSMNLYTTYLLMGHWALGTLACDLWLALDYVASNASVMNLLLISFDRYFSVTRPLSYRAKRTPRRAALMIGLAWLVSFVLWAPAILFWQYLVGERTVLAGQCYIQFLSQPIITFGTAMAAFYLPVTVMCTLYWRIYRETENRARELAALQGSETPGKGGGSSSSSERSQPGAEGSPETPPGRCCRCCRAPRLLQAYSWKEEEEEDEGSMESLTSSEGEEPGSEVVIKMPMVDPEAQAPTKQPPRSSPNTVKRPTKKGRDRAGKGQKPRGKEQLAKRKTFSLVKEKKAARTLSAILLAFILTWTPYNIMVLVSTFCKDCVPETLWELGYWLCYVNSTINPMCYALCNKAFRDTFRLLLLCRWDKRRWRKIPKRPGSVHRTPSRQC
Outline: (§1)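 A9 L cells stably expressing the receptor, seeded 24 h, labelled overnight with 10 µCi/mL [3H]inositol in inositol-free DMEM; ligands in HBSS with 10 mM LiCl, 20 mM HEPES, 37 °C, 1 h; formic acid extraction, inositol phosphates counted by SPA beads.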

[2] = target: T1, Muscarinic acetylcholine receptor M1/M5 chimeric protein (Homo sapiens); test: Agonist activity at human M1/M5(o3) chimeric receptor expressed in A9 L cells assessed as stimulation of phosphoinositide hydrolysis relative to carbachol; assay type: functional, cell-based; conditions: L929; outline: as §1
[3] = target: T1, Muscarinic acetylcholine receptor M1/M5 chimeric protein (Homo sapiens); test: Agonist activity at human M1/M5(o2) chimeric receptor expressed in A9 L cells assessed as stimulation of phosphoinositide hydrolysis relative to carbachol; assay type: functional, cell-based; conditions: L929; outline: as §1
[4] = target: Muscarinic acetylcholine receptor M3 (Homo sapiens, UniProt P20309); test: Agonist activity at human M3 receptor expressed in A9 L cells assessed as stimulation of phosphoinositide hydrolysis relative to carbachol; assay type: functional, cell-based; conditions: L929; outline: as §1
Chain of Muscarinic acetylcholine receptor M3 (P20309 whole entry, looked up): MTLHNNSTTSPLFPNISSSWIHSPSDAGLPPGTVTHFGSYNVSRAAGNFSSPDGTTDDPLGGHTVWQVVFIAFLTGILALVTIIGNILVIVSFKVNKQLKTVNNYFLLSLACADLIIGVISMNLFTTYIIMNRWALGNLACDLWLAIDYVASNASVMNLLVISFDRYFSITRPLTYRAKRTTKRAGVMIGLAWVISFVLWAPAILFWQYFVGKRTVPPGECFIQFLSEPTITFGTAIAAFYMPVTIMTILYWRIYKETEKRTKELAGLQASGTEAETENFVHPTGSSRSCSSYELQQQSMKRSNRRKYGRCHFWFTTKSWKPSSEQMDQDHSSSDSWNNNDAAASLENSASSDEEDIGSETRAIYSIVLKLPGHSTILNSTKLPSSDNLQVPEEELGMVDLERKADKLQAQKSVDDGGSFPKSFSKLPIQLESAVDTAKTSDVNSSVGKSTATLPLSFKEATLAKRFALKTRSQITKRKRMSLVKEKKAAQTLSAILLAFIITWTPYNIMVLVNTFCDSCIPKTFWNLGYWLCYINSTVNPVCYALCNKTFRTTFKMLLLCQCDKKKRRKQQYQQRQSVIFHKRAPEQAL

[5] = target: T2, Muscarinic acetylcholine receptor M5 (Homo sapiens) (UniProt P08912); test: Agonist activity at human M5 receptor expressed in A9 L cells assessed as stimulation of phosphoinositide hydrolysis relative to carbachol; assay type: functional, cell-based; conditions: L929; outline: as §1
T2 sequence (whole entry): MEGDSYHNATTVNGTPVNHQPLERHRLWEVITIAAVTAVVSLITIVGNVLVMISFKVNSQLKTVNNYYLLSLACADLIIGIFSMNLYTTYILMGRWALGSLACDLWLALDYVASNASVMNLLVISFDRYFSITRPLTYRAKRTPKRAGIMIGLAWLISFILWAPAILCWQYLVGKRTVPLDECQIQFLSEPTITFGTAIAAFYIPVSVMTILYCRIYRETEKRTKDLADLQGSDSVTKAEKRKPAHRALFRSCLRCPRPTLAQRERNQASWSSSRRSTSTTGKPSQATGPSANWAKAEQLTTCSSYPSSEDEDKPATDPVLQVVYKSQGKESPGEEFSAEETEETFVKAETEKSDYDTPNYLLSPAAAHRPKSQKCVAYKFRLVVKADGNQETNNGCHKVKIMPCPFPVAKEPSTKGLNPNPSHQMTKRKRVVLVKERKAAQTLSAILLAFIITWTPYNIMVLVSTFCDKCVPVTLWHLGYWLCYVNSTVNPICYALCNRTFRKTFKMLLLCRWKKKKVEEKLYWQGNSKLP

[6] = target: T3, Muscarinic acetylcholine receptor M4 (Homo sapiens) (UniProt P08173); test: Activity at human M4 receptor assessed as inhibition of forskolin-stimulated cAMP accumulation relative to carbachol; assay type: functional
T3 sequence (whole entry): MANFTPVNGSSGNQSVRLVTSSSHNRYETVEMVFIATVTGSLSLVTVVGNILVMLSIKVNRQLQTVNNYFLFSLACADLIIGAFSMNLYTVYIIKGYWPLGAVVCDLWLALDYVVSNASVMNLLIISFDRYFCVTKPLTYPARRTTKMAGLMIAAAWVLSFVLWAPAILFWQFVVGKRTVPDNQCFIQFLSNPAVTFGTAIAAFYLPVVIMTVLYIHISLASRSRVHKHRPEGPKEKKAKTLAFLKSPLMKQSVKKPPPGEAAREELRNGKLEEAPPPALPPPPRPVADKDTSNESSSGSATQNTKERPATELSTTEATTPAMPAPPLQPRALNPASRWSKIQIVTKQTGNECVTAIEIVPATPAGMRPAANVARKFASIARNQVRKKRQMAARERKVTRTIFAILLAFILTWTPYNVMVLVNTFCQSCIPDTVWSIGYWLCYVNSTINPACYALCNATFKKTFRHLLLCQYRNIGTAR

[7] = system: T4, Muscarinic acetylcholine receptor M1 (Homo sapiens), P11229 [E170K]; test: Agonist activity at human M1 receptor E170K mutant expressed in A9 L cells assessed as stimulation of phosphoinositide hydrolysis relative to carbachol; assay type: functional, cell-based; conditions: L929; outline: as §1
T4 sequence (whole entry): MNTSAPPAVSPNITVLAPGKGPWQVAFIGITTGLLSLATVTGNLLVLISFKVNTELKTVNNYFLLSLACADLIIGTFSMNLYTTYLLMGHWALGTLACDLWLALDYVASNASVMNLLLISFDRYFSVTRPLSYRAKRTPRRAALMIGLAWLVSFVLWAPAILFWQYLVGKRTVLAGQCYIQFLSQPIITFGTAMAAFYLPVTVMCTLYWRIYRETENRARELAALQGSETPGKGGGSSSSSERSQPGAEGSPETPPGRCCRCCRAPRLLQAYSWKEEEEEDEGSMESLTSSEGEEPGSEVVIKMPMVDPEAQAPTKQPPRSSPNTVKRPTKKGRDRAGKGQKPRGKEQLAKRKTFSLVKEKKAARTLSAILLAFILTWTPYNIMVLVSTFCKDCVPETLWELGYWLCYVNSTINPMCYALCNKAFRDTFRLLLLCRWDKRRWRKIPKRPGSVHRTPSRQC

[8] = target: T5, Muscarinic acetylcholine receptor M1 (Homo sapiens) (UniProt P11229); test: Agonist activity at human M1 receptor expressed in A9 L cells assessed as stimulation of phosphoinositide hydrolysis relative to carbachol; assay type: functional, cell-based; conditions: L929; outline: as §1
T5 sequence (whole entry): T4 sequence (whole entry) with K170E

Smax [4] [%]	Smax [5] [%]	SMILES	Smax [1] [%]	Smax [2] [%]	Smax [3] [%]	Imax [6] [%]	Smax [7] [%]	Smax [8] [%]	Activity [4]	Activity [5]
80	43	CCCCCCOc1nsnc1C1=CCCN(C)C1 [XANOMELINE]	20	21	75	77	31	71		
		COc1nsnc1OCCOCCOCCOCCOc1nsnc1C1=CCCN(C)C1	5.3	9.7	20	40	27	47	inactive	inactive
